According to ChEMBL document CHEMBL1140243, “Synthesis and SAR of 2,3-diarylpyrrole inhibitors of parasite cGMP-dependent protein kinase as novel anticoccidial agents” (Bioorg Med Chem Lett, 2005):
One block for each compound: values may come before it.

Experiments:
Eimeria tenella = assay: Anticoccidial activity (percent reduction in oocyst production) against Eimeria tenella in white leghorn chickens at 100 ppm; format: functional; design: scale not given: the % may be the effect or the level left
Method in brief: (§1)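 White Leghorn chicks were acclimated, then at 3 days old sorted by weight and randomized to medicated or control diets. There were one or two replicates of two birds per treatment. After 24 h of premedication, one bird per replicate got E. acervulina and the other E. tenella, both drug-sensitive laboratory strains. Inocula were sporulated oocysts in tap water, 0.25 mL per bird, giving low-to-moderate infection.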

Eimeria acervulina = assay: Anticoccidial activity (percent reduction in oocyst production) against Eimeria acervulina in white leghorn chickens at 100 ppm; format: functional; design: scale not given: the % may be the effect or the level left; method in brief: as §1
[1] = target: cGMP-dependent protein kinase (Eimeria tenella, UniProt Q8MMZ8); assay: In vitro inhibition of Eimeria tenella cGMP-dependent protein kinase
cGMP-dependent protein kinase, sequence (Q8MMZ8 whole entry): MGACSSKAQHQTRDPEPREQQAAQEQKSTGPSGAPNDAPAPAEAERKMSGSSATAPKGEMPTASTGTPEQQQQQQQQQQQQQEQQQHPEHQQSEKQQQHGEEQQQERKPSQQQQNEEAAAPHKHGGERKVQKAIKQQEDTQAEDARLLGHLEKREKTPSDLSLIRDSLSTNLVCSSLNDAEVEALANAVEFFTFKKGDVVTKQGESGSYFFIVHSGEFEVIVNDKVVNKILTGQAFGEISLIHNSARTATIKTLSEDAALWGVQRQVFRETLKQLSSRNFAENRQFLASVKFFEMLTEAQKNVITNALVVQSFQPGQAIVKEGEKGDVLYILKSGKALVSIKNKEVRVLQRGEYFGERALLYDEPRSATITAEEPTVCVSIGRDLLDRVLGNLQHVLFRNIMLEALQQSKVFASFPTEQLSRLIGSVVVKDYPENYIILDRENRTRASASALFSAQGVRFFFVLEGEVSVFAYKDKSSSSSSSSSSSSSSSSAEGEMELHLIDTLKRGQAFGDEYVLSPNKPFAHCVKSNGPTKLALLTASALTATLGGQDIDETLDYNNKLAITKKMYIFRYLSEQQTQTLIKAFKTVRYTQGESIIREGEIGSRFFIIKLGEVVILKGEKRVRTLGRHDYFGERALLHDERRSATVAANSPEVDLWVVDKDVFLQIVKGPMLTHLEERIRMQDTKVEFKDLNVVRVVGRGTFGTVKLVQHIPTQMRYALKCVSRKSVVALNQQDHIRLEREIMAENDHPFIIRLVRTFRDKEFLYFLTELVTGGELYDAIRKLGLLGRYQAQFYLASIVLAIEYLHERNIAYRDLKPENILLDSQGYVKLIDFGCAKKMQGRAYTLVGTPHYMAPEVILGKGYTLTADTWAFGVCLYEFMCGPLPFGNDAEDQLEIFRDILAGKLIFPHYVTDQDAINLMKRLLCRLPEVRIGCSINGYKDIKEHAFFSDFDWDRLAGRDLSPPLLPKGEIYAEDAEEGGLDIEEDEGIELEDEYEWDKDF

Gallus gallus [2] = organism: Gallus gallus; assay: Half-life in the chicken; format: functional, organism-based
Gallus gallus [3] = organism: Gallus gallus; assay: Anticoccidial activity (percent reduction in oocyst production) against Eimeria necatrix in chickens at 25 ppm; Range = 50-79 %; format: functional; design: scale not given: the % may be the effect or the level left
Gallus gallus [4] = assay: Oral bioavailability in the chicken; format: functional, organism-based
Gallus gallus [5] = organism: Gallus gallus; assay: Anticoccidial activity (percent reduction in oocyst production) against Eimeria maxima in chickens at 25 ppm; Range = 50-79 %; format: functional; design: scale not given: the % may be the effect or the level left
Gallus gallus [6] = organism: Gallus gallus; assay: Anticoccidial activity (percent reduction in oocyst production) against Eimeria acervulina in chickens at 50 ppm; format: functional; design: scale not given: the % may be the effect or the level left; method in brief: as §1
Gallus gallus [7] = organism: Gallus gallus; assay: Anticoccidial activity (percent reduction in oocyst production) against Eimeria tenella in chickens at 125 ppm; format: functional; design: scale not given: the % may be the effect or the level left; method in brief: as §1
Gallus gallus [8] = organism: Gallus gallus; assay: Anticoccidial activity (percent reduction in oocyst production) against Eimeria acervulina in chickens at 25 ppm; Range = 50-79 %; format: functional; design: scale not given: the % may be the effect or the level left; method in brief: as §1
Gallus gallus [9] = organism: Gallus gallus; assay: Anticoccidial activity (percent reduction in oocyst production) against Eimeria mitis in chickens at 50 ppm; format: functional; design: scale not given: the % may be the effect or the level left
Gallus gallus [10] = organism: Gallus gallus; assay: Anticoccidial activity (percent reduction in oocyst production) against Eimeria tenella in chickens at 50 ppm; format: functional; design: scale not given: the % may be the effect or the level left; method in brief: as §1
Gallus gallus [11] = organism: Gallus gallus; assay: Anticoccidial activity (percent reduction in oocyst production) against Eimeria praecox in chickens at 75 ppm; format: functional; design: scale not given: the % may be the effect or the level left
Gallus gallus [12] = organism: Gallus gallus; assay: Anticoccidial activity (percent reduction in oocyst production) against Eimeria mivati in chickens at 125 ppm; format: functional; design: scale not given: the % may be the effect or the level left
Gallus gallus [13] = organism: Gallus gallus; assay: Anticoccidial activity (percent reduction in oocyst production) against Eimeria praecox in chickens at 50 ppm; format: functional; design: scale not given: the % may be the effect or the level left
Gallus gallus [14] = organism: Gallus gallus; assay: Anticoccidial activity (percent reduction in oocyst production) against Eimeria mivati in chickens at 75 ppm; format: functional; design: scale not given: the % may be the effect or the level left
Gallus gallus [15] = organism: Gallus gallus; assay: Anticoccidial activity (percent reduction in oocyst production) against Eimeria brunetti in chickens at 75 ppm; format: functional; design: scale not given: the % may be the effect or the level left
Gallus gallus [16] = organism: Gallus gallus; assay: Anticoccidial activity (percent reduction in oocyst production) against Eimeria brunetti in chickens at 125 ppm; format: functional; design: scale not given: the % may be the effect or the level left
Gallus gallus [17] = organism: Gallus gallus; assay: Anticoccidial activity (percent reduction in oocyst production) against Eimeria acervulina in chickens at 75 ppm; format: functional; design: scale not given: the % may be the effect or the level left; method in brief: as §1
Gallus gallus [18] = organism: Gallus gallus; assay: Anticoccidial activity (percent reduction in oocyst production) against Eimeria maxima in chickens at 50 ppm; format: functional; design: scale not given: the % may be the effect or the level left
Gallus gallus [19] = organism: Gallus gallus; assay: Anticoccidial activity (percent reduction in oocyst production) against Eimeria necatrix in chickens at 50 ppm; format: functional; design: scale not given: the % may be the effect or the level left
Gallus gallus [20] = organism: Gallus gallus; assay: Anticoccidial activity (percent reduction in oocyst production) against Eimeria maxima in chickens at 125 ppm; format: functional; design: scale not given: the % may be the effect or the level left
Gallus gallus [21] = organism: Gallus gallus; assay: Anticoccidial activity (percent reduction in oocyst production) against Eimeria mivati in chickens at 25 ppm; Range = 50-79 %; format: functional; design: scale not given: the % may be the effect or the level left
Gallus gallus [22] = organism: Gallus gallus; assay: Anticoccidial activity (percent reduction in oocyst production) against Eimeria mivati in chickens at 50 ppm; format: functional; design: scale not given: the % may be the effect or the level left
Gallus gallus [23] = organism: Gallus gallus; assay: Anticoccidial activity (percent reduction in oocyst production) against Eimeria praecox in chickens at 125 ppm; format: functional; design: scale not given: the % may be the effect or the level left
Gallus gallus [24] = organism: Gallus gallus; assay: Anticoccidial activity (percent reduction in oocyst production) against Eimeria necatrix in chickens at 75 ppm; format: functional; design: scale not given: the % may be the effect or the level left
Gallus gallus [25] = organism: Gallus gallus; assay: Anticoccidial activity (percent reduction in oocyst production) against Eimeria acervulina in chickens at 125 ppm; format: functional; design: scale not given: the % may be the effect or the level left; method in brief: as §1
Gallus gallus [26] = organism: Gallus gallus; assay: Anticoccidial activity (percent reduction in oocyst production) against Eimeria mitis in chickens at 125 ppm; format: functional; design: scale not given: the % may be the effect or the level left
Gallus gallus [27] = organism: Gallus gallus; assay: Anticoccidial activity (percent reduction in oocyst production) against Eimeria mitis in chickens at 75 ppm; format: functional; design: scale not given: the % may be the effect or the level left
Gallus gallus [28] = organism: Gallus gallus; assay: Anticoccidial activity (percent reduction in oocyst production) against Eimeria praecox in chickens at 25 ppm; Range = 50-79 %; format: functional; design: scale not given: the % may be the effect or the level left
Gallus gallus [29] = organism: Gallus gallus; assay: Anticoccidial activity (percent reduction in oocyst production) against Eimeria mitis in chickens at 25 ppm; Range = 50-79 %; format: functional; design: scale not given: the % may be the effect or the level left
Gallus gallus [30] = organism: Gallus gallus; assay: Anticoccidial activity (percent reduction in oocyst production) against Eimeria maxima in chickens at 75 ppm; format: functional; design: scale not given: the % may be the effect or the level left
Gallus gallus [31] = organism: Gallus gallus; assay: Anticoccidial activity (percent reduction in oocyst production) against Eimeria brunetti in chickens at 50 ppm; format: functional; design: scale not given: the % may be the effect or the level left
Gallus gallus [32] = organism: Gallus gallus; assay: Anticoccidial activity (percent reduction in oocyst production) against Eimeria brunetti in chickens at 25 ppm; Range = 50-79 %; format: functional; design: scale not given: the % may be the effect or the level left
Gallus gallus [33] = organism: Gallus gallus; assay: Anticoccidial activity (percent reduction in oocyst production) against Eimeria tenella in chickens at 25 ppm; Range = 50-79 %; format: functional; design: scale not given: the % may be the effect or the level left; method in brief: as §1
Gallus gallus [34] = organism: Gallus gallus; assay: Anticoccidial activity (percent reduction in oocyst production) against Eimeria necatrix in chickens at 125 ppm; format: functional; design: scale not given: the % may be the effect or the level left
Gallus gallus [35] = organism: Gallus gallus; assay: Anticoccidial activity (percent reduction in oocyst production) against Eimeria tenella in chickens at 75 ppm; format: functional; design: scale not given: the % may be the effect or the level left; method in brief: as §1

SMILES: CN1CCC(c2cc(-c3ccncc3)c(-c3ccc(F)cc3)s2)CC1
- Activity (Eimeria tenella): >=80%
- Activity (Eimeria acervulina): >=80%
- IC50 [1]: 4.2 nM

SMILES: CN1CCC(c2cc(-c3cccnc3)c(-c3ccc(F)cc3)[nH]2)CC1
- Activity (Eimeria tenella): <50%
- IC50 [1]: 11.7 nM

SMILES: CN1CCC(c2cc(-c3ccncc3)c(-c3ccoc3)[nH]2)CC1
- Activity (Eimeria tenella): <50%
- Activity (Eimeria acervulina): <50%
- IC50 [1]: 26.3 nM

SMILES: CC(N)CN1CCC(c2cc(-c3ccncc3)c(-c3ccc(F)cc3)[nH]2)CC1 (stereo not drawn)
- Activity (Eimeria tenella): >=80%
- Activity (Eimeria acervulina): >=80%
- IC50 [1]: 2 nM

SMILES: Cc1cc(-c2cc(C3CCN(C)CC3)[nH]c2-c2ccc(F)cc2)ccn1
- Activity (Eimeria tenella): <50%
- Activity (Eimeria acervulina): <50%
- IC50 [1]: 2.8 nM

SMILES: CN1CCC(c2cc(-c3ccncc3)c(-c3ccc(C(F)(F)F)cc3)[nH]2)CC1
- Activity (Eimeria tenella): <50%
- Activity (Eimeria acervulina): <50%
- IC50 [1]: 55 nM

SMILES: CN1CCC(c2cc(-c3ccncc3)c(-c3ccc(F)c(F)c3)[nH]2)CC1
- Activity (Eimeria tenella): >=80%
- Activity (Eimeria acervulina): <50%
- IC50 [1]: 2 nM

SMILES: CN1CCC(c2cc(-c3ccncc3)c(-c3ccc(F)cc3)o2)CC1
- Activity (Eimeria tenella): <50%
- IC50 [1]: 2.1 nM

SMILES: CN1CCC(c2cc(-c3ccncc3)c(-c3nccs3)[nH]2)CC1
- Activity (Eimeria tenella): <50%
- Activity (Eimeria acervulina): <50%
- IC50 [1]: 39.7 nM

SMILES: CN1CCC(c2cc(-c3ccncc3)c(-c3ccc(S(C)(=O)=O)cc3)[nH]2)CC1
- Activity (Eimeria tenella): >=80%
- Activity (Eimeria acervulina): <50%
- IC50 [1]: 42 nM

Stronger by IC50 [1], values ahead:

- IC50 [1]: 1.2 nM
SMILES: CN1CCC(c2[nH]c(-c3ccc(F)cc3)c(-c3ccncc3)c2Br)CC1
- Activity (Eimeria tenella): <50%
- Activity (Eimeria acervulina): <50%

- IC50 [1]: 0.28 nM
SMILES: CCN1CCC(c2cc(-c3ccncc3)c(-c3ccc(F)cc3)[nH]2)CC1
- Activity (Eimeria tenella): >=80%
- T1/2 (Gallus gallus [2]): 1.2 h
- Activity (Gallus gallus [3]): <79%
- bioavailability (Gallus gallus [4]): 84%
- Activity (Gallus gallus [5]): <79%
- Activity (Gallus gallus [6]): >=80%
- Activity (Gallus gallus [7]): >=80%
- Activity (Gallus gallus [8]): <79%
- Activity (Gallus gallus [9]): >=80%
- Activity (Gallus gallus [10]): >=80%
- Activity (Eimeria acervulina): >=80%
- Activity (Gallus gallus [11]): >=80%
- Activity (Gallus gallus [12]): >=80%
- Activity (Gallus gallus [13]): >=80%
- Activity (Gallus gallus [14]): >=80%
- Activity (Gallus gallus [15]): >=80%
- Activity (Gallus gallus [16]): >=80%
- Activity (Gallus gallus [17]): >=80%
- Activity (Gallus gallus [18]): >=80%
- Activity (Gallus gallus [19]): >=80%
- Activity (Gallus gallus [20]): >=80%
- Activity (Gallus gallus [21]): <79%
- Activity (Gallus gallus [22]): >=80%
- Activity (Gallus gallus [23]): >=80%
- Activity (Gallus gallus [24]): >=80%
- Activity (Gallus gallus [25]): >=80%
- Activity (Gallus gallus [26]): >=80%
- Activity (Gallus gallus [27]): >=80%
- Activity (Gallus gallus [28]): <79%
- Activity (Gallus gallus [29]): <79%
- Activity (Gallus gallus [30]): >=80%
- Activity (Gallus gallus [31]): >=80%
- Activity (Gallus gallus [32]): <79%
- Activity (Gallus gallus [33]): <79%
- Activity (Gallus gallus [34]): >=80%
- Activity (Gallus gallus [35]): >=80%

- IC50 [1]: 0.24 nM
SMILES: NC1(CN2CCC(c3cc(-c4ccncc4)c(-c4ccc(F)cc4)[nH]3)CC2)CC1
- Activity (Eimeria tenella): <50%
- Activity (Eimeria acervulina): <50%

- IC50 [1]: 0.32 nM
SMILES: CC(=O)CN1CCC(c2cc(-c3ccncc3)c(-c3ccc(F)cc3)[nH]2)CC1
- Activity (Eimeria tenella): <50%
- Activity (Eimeria acervulina): <50%

- IC50 [1]: 0.71 nM
SMILES: OCCN1CCC(c2cc(-c3ccncc3)c(-c3ccc(F)cc3)[nH]2)CC1
- Activity (Eimeria tenella): >=80%
- Activity (Eimeria acervulina): >=80%

- IC50 [1]: 0.15 nM
SMILES: CN1CCC(c2cc(-c3ccncc3)c(-c3ccc(F)c(Br)c3)[nH]2)CC1
- Activity (Eimeria tenella): <50%
- Activity (Eimeria acervulina): <50%

- IC50 [1]: 1.02 nM
SMILES: CN1CCC(c2[nH]c(-c3ccc(F)cc3)c(-c3ccncc3)c2Cl)CC1
- Activity (Eimeria acervulina): <50%

- IC50 [1]: 0.53 nM
SMILES: OCCCN1CCC(c2cc(-c3ccncc3)c(-c3ccc(F)cc3)[nH]2)CC1
- Activity (Eimeria acervulina): >=80%

- IC50 [1]: 1 nM
SMILES: Cc1c(C2CCN(C)CC2)[nH]c(-c2ccc(F)cc2)c1-c1ccncc1
- Activity (Eimeria tenella): <50%
- Activity (Eimeria acervulina): <50%

- IC50 [1]: 0.7 nM
SMILES: CN1CCC(c2cc(-c3ccncc3)c(-c3ccc(F)cc3)[nH]2)CC1
- Activity (Eimeria tenella): >=80%
- Activity (Eimeria acervulina): >=80%

- IC50 [1]: 0.97 nM
SMILES: CN1CCC(c2nc(-c3ccc(F)cc3)c(-c3ccncc3)o2)CC1
- Activity (Eimeria tenella): >=80%
- Activity (Eimeria acervulina): >=80%
